Assay results taken from PubChem BioAssay.
Results filed as inconclusive are left out.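 The calls were made as follows, unless noted: active = viability increase at or above a cutoff of the median across tested compounds plus 3 SD (cut at about 8.5% in these data, passing the limit was not always enough); inconclusive = some gains above the cutoff, reason not given; inactive = the rest.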

Key:
[1] = S. cerevisiae growth inhibition in permissive medium (OD615), pilot counter-assay for S. cerevisiae lifespan shortening project, permissive growth control (AID 705;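 active = growth inhibition above 25% in both replicates, a cutoff set 3 SD above the mean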); conditions: OD615, 24 h, at 10 µM, active compounds read high
In short: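 Material: engineered DeaD yeast; compound dosing: one dose 10 µM, DMSO 0.25% final; measure: yeast growth inhibition indicated by reduced 24 h OD615; detection: OD615 turbidity read; incubation: cells pre-grown 4 h, then 24 h compound exposure, 30 °C humidified; medium: permissive synthetic complete medium with raffinose and galactose carbon sources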

[2] = S. cerevisiae growth inhibition in restrictive medium, OD615, pilot screen, restrictive growth control, yeast lifespan reduction project (AID 706;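 active = growth inhibition above a set limit, 3 SD over mean compound inhibition, in both replicates, cut at about 43% in these data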;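 also: modified DeaD lifespan yeast strain shifted to restrictive glucose medium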); conditions: OD615, 48 h, at 10 µM, active compounds read high
In short: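 material = engineered S. cerevisiae DeaD strain | medium = glucose-based CSMM-D restrictive medium | times = 4 h pre-incubation, 48 h exposure at 30 °C | technique = OD615 absorbance reading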

[3] = doxorubicin toxicity protection in MRP-1 cells – H69AR cells, CellTiter-Glo, duplicate, MRP-1 activator project, pilot screen (AID 807); conditions: H69AR viability with doxorubicin, CellTiter-Glo luminescence; at 10 µM; active compounds read high;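 also: compound pretreatment 18-22 h then 72 h combined with doxorubicin; 0% = doxorubicin alone and 100% = vehicle without doxorubicin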
[4] = viability of HCT116 without oncogenic beta-catenin – human colon tumor cells, pilot screen (AID 823;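 active = cell viability at or below a set limit in both duplicate runs, the limit being the all-compound median minus 4 SD, cut at about 23% in these data, passing the limit was not always enough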;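 also: 0% = wells killed by 20 µM Hyamine and 100% = untreated DMSO cell wells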); conditions: HCT116 beta-catenin knockout viability, CellTiter-Glo, 60 h; at 10 µM; active compounds read low
[5] = viability of PTEN-null HCT116 cells – cell-based, HCT116 clonal line, CellTiter-Glo, pilot screen (AID 824;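 active = viability at or below 27.92% in each of two runs, the all-compound median minus 4 SD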;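 also: 0% = 20 µM Hyamine control and 100% = vehicle cell control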); conditions: HCT116 PTEN-deleted viability, 60 h, at 10 µM, active compounds read low
[6] = RAM pathway blockade in budding yeast – dse1pr::URA3 reporter, 5-FOA selection, pilot screen (AID 869;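 active = inhibition over a set limit, the all-compound mean plus 3 SD, in both replicate runs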;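 also: 0% = DMSO wells with no growth and 100% = 10 µM 1-NA-PP1 with full growth; RAM network block rescues cells from 5-FOA so hits raise OD615 growth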); conditions: S. cerevisiae dse1pr::URA3 5-FOA growth, OD615, 2 d; at 10 µM; active compounds read high; strain carries analog-sensitive mutant Cbk1 kinase
[7] = RAM signaling pathway blockade in yeast – S. cerevisiae, Pdr1DBD-CYC8 efflux-inhibited sensitized strain, primary screen (AID 1298;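 active = RAM network inhibition above 8.4% in each of two replicates, 3 SD over the compound average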;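 also: 0% = DMSO untreated cells without growth and 100% = 10 µM 1-NA-PP1 full growth; higher means more yeast growth rescued from 5-FOA killing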); conditions: S. cerevisiae cbk1-as DSE1-URA3 strain, 5-FOA growth OD615, 2 d; at 50 µM; active compounds read high

COc1ccccc1-c1c(C)nn2c(NCCN3CCCC3)cc(C)nc12
inactive: growth inhibition [1] -3.48% | growth inhibition [2] 0.235% | viability increase [3] -1.54% | viability [4] 87.1% | viability [5] 92.6% | inhibition [6] 0.815% | RAM network inhibition [7] 2.33%

Cc1nc2ccccc2c2oc(C(=O)N3CCN(C4CCCCC4)CC3)cc12
inactive: growth inhibition [1] 7.91% | growth inhibition [2] 8.38% | viability increase [3] -3.69% | viability [4] 44.1% | viability [5] 57.5% | inhibition [6] 0.555% | RAM network inhibition [7] 3.92%

O=C(C1=C(O)C(=O)N(c2ncccn2)C1c1cccs1)c1ccco1 (configuration not stated)
inactive: growth inhibition [1] 0.75% | growth inhibition [2] 7.12% | viability increase [3] -4.29% | viability [4] 86.5% | viability [5] 85.3% | inhibition [6] 1.54% | RAM network inhibition [7] 1.69%

Cn1c(Cn2c(=O)sc3ccccc32)nnc1SCC(=O)NCc1ccccc1Cl
inactive: growth inhibition [1] -7.92% | growth inhibition [2] -13.9% | viability increase [3] -1.32% | viability [4] 100% | viability [5] 103% | inhibition [6] 0.62% | RAM network inhibition [7] 3.96%

CCN(CC)CCCNC(=O)c1cc(-c2ccc(O)cc2)on1
inactive: growth inhibition [1] -14.6% | growth inhibition [2] 9.75% | viability increase [3] -3.12% | viability [4] 99.1% | viability [5] 96.1% | inhibition [6] 1.24% | RAM network inhibition [7] 1.77%

COc1cccc(CNC(=O)C2CCN(S(=O)(=O)c3cccc4cccnc34)CC2)c1
inactive: growth inhibition [1] -10.5% | growth inhibition [2] -2.92% | viability increase [3] -1.45% | viability [4] 100% | viability [5] 97.5% | inhibition [6] 2.88% | RAM network inhibition [7] 3.03%

CCOC(=O)C1CCN(S(=O)(=O)c2ccc3[nH]c(=O)oc3c2)CC1
inactive: growth inhibition [1] -10% | growth inhibition [2] -5.23% | viability increase [3] -1.5% | viability [4] 97.8% | viability [5] 91.1% | inhibition [6] 0.515% | RAM network inhibition [7] 2.82%

Cc1cc(C(C)(C)C)oc1C(=O)Nc1ccc(CC(=O)O)cc1
inactive: growth inhibition [1] -5.71% | growth inhibition [2] 6.31% | viability increase [3] 1.52% | viability [4] 100% | viability [5] 98.9% | inhibition [6] 1.31% | RAM network inhibition [7] 3.99%

O=C(Cc1ccc2c(c1)OCCO2)c1c(O)cc(O)cc1O
inactive: growth inhibition [1] -12.3% | growth inhibition [2] -4.45% | viability increase [3] -1.79% | viability [4] 96.1% | viability [5] 94% | inhibition [6] 3.34% | RAM network inhibition [7] 6.58%

COc1ccc(NS(=O)(=O)c2ccc(NS(=O)(=O)c3ccc(C)cc3)cc2)nn1
inactive: growth inhibition [1] -13.5% | growth inhibition [2] -7.58% | viability increase [3] 1.15% | viability [4] 92.9% | viability [5] 96.8% | inhibition [6] 2.95% | RAM network inhibition [7] 4.16%

CC1=C(C(=O)OC(C)C)C(c2c[nH]c3ccccc23)n2ncnc2N1 (configuration not stated)
inactive: growth inhibition [1] -5.16% | growth inhibition [2] -3.17% | viability increase [3] -1.69% | viability [4] 105% | viability [5] 97.1% | inhibition [6] 2.2% | RAM network inhibition [7] -0.16%

CCC(NC(=O)c1ccccc1NC(=O)c1ccco1)C(=O)NC1CCCCC1 (configuration not stated)
inactive: growth inhibition [1] -4.2% | growth inhibition [2] 7.98% | viability increase [3] -2.29% | viability [4] 89.1% | viability [5] 98.3% | inhibition [6] 1.35% | RAM network inhibition [7] 2.08%

O=C(Nc1nnc(CC(=O)N2CCCC2)s1)c1cnccn1
inactive: growth inhibition [1] -3.58% | growth inhibition [2] 4.7% | viability increase [3] -1.2% | viability [4] 104% | viability [5] 100% | inhibition [6] 1.66% | RAM network inhibition [7] -0.94%

O=C(O)c1cccc(NS(=O)(=O)c2cccc3cccnc23)c1
inactive: growth inhibition [1] -3.04% | growth inhibition [2] -3.79% | viability increase [3] 0.96% | viability [4] 103% | viability [5] 99.8% | inhibition [6] 0.655% | RAM network inhibition [7] 4.37%

CCc1ccccc1S(=O)(=O)Cc1ccc(C(=O)NCc2ccc3c(c2)OCO3)o1
inactive: growth inhibition [1] -12% | growth inhibition [2] -13.8% | viability increase [3] -2.5% | viability [4] 95.7% | viability [5] 91.1% | inhibition [6] 1.87% | RAM network inhibition [7] 7.83%

CCN(CC)S(=O)(=O)c1ccc(C(=O)C(C#N)c2ccccn2)cc1 (configuration not stated)
inactive: growth inhibition [1] -12.8% | growth inhibition [2] -19.5% | viability increase [3] 1.28% | viability [4] 95.3% | viability [5] 102% | inhibition [6] 0.455% | RAM network inhibition [7] 5.32%

O=c1c2[nH]c3ccc(F)cc3c2ncn1CCN1CCN(Cc2ccccc2)CC1
inactive: growth inhibition [1] -2.19% | growth inhibition [2] 1.39% | viability increase [3] -3.25% | viability [4] 86.3% | viability [5] 80.3% | inhibition [6] 1.52% | RAM network inhibition [7] 1.11%

Cc1c(C(=O)OCC2CCCO2)[nH]c2c1C(=O)CC(c1ccc(N(C)C)cc1)C2 (configuration not stated)
inactive: growth inhibition [1] -4.14% | growth inhibition [2] 3.2% | viability increase [3] -0.25% | viability [4] 67.7% | viability [5] 71.5% | inhibition [6] 1.09% | RAM network inhibition [7] 6.62%

Cc1cc(NC(=O)C2CC(c3ccc(F)cc3)=NO2)no1 (configuration not stated)
inactive: growth inhibition [1] -0.42% | growth inhibition [2] -0.655% | viability increase [3] -0.18% | viability [4] 101% | viability [5] 109% | inhibition [6] -0.08% | RAM network inhibition [7] 4.62%

COC(=O)c1coc(-c2ccc(C)cc2)c1C(=O)OC
inactive: growth inhibition [1] -4.24% | growth inhibition [2] 2% | viability increase [3] 0.08% | viability [4] 88.6% | viability [5] 95.9% | inhibition [6] 0.11% | RAM network inhibition [7] 3.96%

O=C(CSc1nnc(Cc2cc(=O)[nH]c(=O)[nH]2)n1-c1ccc(Cl)cc1)NC1CCCC1
inactive: growth inhibition [1] -14.1% | growth inhibition [2] -17.7% | viability increase [3] -0.76% | viability [4] 108% | viability [5] 104% | inhibition [6] 1.92% | RAM network inhibition [7] 0.32%

CCn1c(=O)c2cc(C(=O)N3CCCC3)sc2c2ccccc21
inactive: growth inhibition [1] -4.95% | growth inhibition [2] 13% | viability increase [3] -1.55% | viability [4] 111% | viability [5] 96.8% | inhibition [6] 1.59% | RAM network inhibition [7] 2.1%

CC1(C)CC(=O)C(C=Nc2ccccc2)=C(O)C1
inactive: growth inhibition [1] -7.81% | growth inhibition [2] 1.81% | viability increase [3] -1.32% | viability [4] 98.1% | viability [5] 96.2% | inhibition [6] 2.92% | RAM network inhibition [7] 1.59%

Cc1ccc(N2C(=O)c3oc4ccccc4c(=O)c3C2c2cccnc2)nc1 (configuration not stated)
inactive: growth inhibition [1] -12.7% | growth inhibition [2] -4.26% | viability increase [3] 0.88% | viability [4] 99.3% | viability [5] 102% | inhibition [6] 1.04% | RAM network inhibition [7] 5.38%

CCOC(=O)C1Cc2ccccc2C(=O)O1 (configuration not stated)
inactive: growth inhibition [1] -4.84% | growth inhibition [2] -2.44% | viability increase [3] -0.24% | viability [4] 96.4% | viability [5] 100% | inhibition [6] 0.47% | RAM network inhibition [7] 5.42%

c1ccc(N2CCN(c3nnnn3-c3ccccc3)CC2)cc1
inactive: growth inhibition [1] -10.6% | growth inhibition [2] 3.73% | viability increase [3] -0.01% | viability [4] 76% | viability [5] 75.7% | inhibition [6] 1.12% | RAM network inhibition [7] 9%

COc1ccc(OCC(=O)NC2CC(C)(C)NC(C)(C)C2)cc1
inactive: growth inhibition [1] 4.15% | growth inhibition [2] 2.14% | viability increase [3] 1.31% | viability [4] 103% | viability [5] 105% | inhibition [6] -0.405% | RAM network inhibition [7] 3.43%

COC(=O)c1sc2nc3c(cc2c1N)COC(C)(C)C3
inactive: growth inhibition [1] -6.75% | growth inhibition [2] -7.37% | viability increase [3] -1.54% | viability [4] 101% | viability [5] 94.1% | inhibition [6] 1.19% | RAM network inhibition [7] 3.17%

Cc1c(C(=O)NCc2cccnc2)sc2nc(-c3ccc(F)cc3)cn12
inactive: growth inhibition [1] -6.33% | growth inhibition [2] 22.2% | viability increase [3] 0.45% | viability [4] 77.3% | viability [5] 78% | inhibition [6] 1.01% | RAM network inhibition [7] 2.56%

Cc1sc(NC(=O)CCCC(=O)O)c(C#N)c1C
inactive: growth inhibition [1] -0.59% | growth inhibition [2] 16.8% | viability increase [3] -1.9% | viability [4] 99.4% | viability [5] 99% | inhibition [6] 1.27% | RAM network inhibition [7] 3.31%

O=C(NCc1ccco1)C1CCN(c2nnc(-n3cccc3)s2)CC1
inactive: growth inhibition [1] 3.71% | growth inhibition [2] -3.18% | viability increase [3] -3.76% | viability [4] 97.2% | viability [5] 95.8% | inhibition [6] 0.985% | RAM network inhibition [7] 5.26%

COc1ccc(-c2cn3c(C)c(C(=O)N4CCc5ccccc5C4)sc3n2)cc1
inactive: growth inhibition [1] 0.41% | growth inhibition [2] 6.71% | viability increase [3] -7.22% | viability [4] 87.6% | viability [5] 84.5% | inhibition [6] 3.01% | RAM network inhibition [7] 4.47%

CCOCCCNC(=O)c1cccs1
inactive: growth inhibition [1] -5.41% | growth inhibition [2] -4.17% | viability increase [3] -1.31% | viability [4] 91% | viability [5] 94.4% | inhibition [6] 2.22% | RAM network inhibition [7] 0.76%

CC(C)Cc1cc(C(=O)Nc2cc(Cl)ccc2Cl)no1
inactive: growth inhibition [1] -14.2% | growth inhibition [2] -0.125% | viability increase [3] -2.35% | viability [4] 104% | viability [5] 98% | inhibition [6] 3.71% | RAM network inhibition [7] 1.67%

CCCOC(=O)c1cccc(NC(=O)C(C)(C)C)c1
inactive: growth inhibition [1] -17.4% | growth inhibition [2] -14.3% | viability increase [3] 0.9% | viability [4] 98.7% | viability [5] 98.8% | inhibition [6] -0.725% | RAM network inhibition [7] 1.87%

CC1=C(C(=O)OC(C)C)C(c2c(O)ccc3ccccc23)NC(=O)N1 (configuration not stated)
inactive: growth inhibition [1] 2.06% | growth inhibition [2] -6.33% | viability increase [3] -3.16% | viability [4] 93.9% | viability [5] 90.7% | inhibition [6] 1.88% | RAM network inhibition [7] 2.42%
